# In the library only some 1.2% were active in any assay of this set; here they are far more common.
# zfTRPN1 agonist: agonists of zebrafish TRPN1 channel | HEK293 zebrafish TRPN1-YFP, Fluo-8 calcium fluorescence; 100% = response to 87 µM carbachol | activation, % at 3 µM | actives 0.18% (n = 220,000);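 active = activation above its plate's cutoff, the mean activation of test wells on that plate plus 3 SD, cut at about 19% in these data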;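 note: 0% = DMSO alone and 100% = 87 µM carbachol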
#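 Control set: carbachol 87 µM as high control, DMSO as low control; system: HEK293 stable line with zebrafish TRPN1-YFP; read-out: % activation versus carbachol response; detection: intracellular calcium fluorescence with Fluo-8; doses: single test compound dose, 3 µM nominal, 0.3% DMSO; schedule: dye 1 h 37 °C plus 30 min RT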
# CHO-K1 Ca antag: counter-screen for M1 antagonists: effect in parental CHO-K1 cells | ATP-induced calcium, Fluo-8 fluorescence | inhibition, % at 3 µM | actives 0.6% (n = 360,000);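 active = inhibition above a per-plate cutoff, the plate's mean sample inhibition plus 3 SD, cut at about 24% in these data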;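 note: 0% = DMSO plus EC80 ATP and 100% = DMSO alone without ATP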
# TRPML3 ag: human mucolipin-3 channel agonism | Q8TDD5 | HEK293 TRPML3-YFP, Fluo-8 calcium fluorescence; 100% = the carbachol control signal | activation, % at 3 µM | actives 0.29% (n = 220,000) | AID 1448;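 active = activation above its plate's cutoff, the mean activation of the plate's test wells plus 3 SD, cut at about 12% in these data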;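 note: 0% = DMSO only wells and 100% = carbachol wells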
# Target sequence (Q8TDD5 whole entry, looked up): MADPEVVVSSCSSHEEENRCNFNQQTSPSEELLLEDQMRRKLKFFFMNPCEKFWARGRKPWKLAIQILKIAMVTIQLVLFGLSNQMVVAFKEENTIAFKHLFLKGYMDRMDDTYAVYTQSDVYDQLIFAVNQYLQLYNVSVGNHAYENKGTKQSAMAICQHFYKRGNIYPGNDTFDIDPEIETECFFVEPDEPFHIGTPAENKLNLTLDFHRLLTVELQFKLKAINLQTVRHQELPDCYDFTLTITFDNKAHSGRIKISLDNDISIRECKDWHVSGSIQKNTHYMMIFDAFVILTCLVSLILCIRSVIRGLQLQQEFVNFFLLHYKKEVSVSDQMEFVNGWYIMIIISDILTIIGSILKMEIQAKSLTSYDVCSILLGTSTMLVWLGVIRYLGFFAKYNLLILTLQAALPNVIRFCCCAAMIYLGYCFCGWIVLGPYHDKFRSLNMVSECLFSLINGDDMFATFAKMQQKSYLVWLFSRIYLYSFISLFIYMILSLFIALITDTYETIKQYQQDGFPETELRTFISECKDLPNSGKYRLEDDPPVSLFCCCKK
#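 Material: HEK293 cells stably carrying human TRPML3-YFP; compound dosing: single dose, 3 µM final nominal compound, 0.3% DMSO final; incubation: 1-h 37 °C dye load, 5-s basal, 120-s post-compound reads; technique: Fluo-8 intracellular calcium fluorescence, excitation 470-495 nm, emission 515-575 nm; read-out basis: percent activation from peak-to-basal fluorescence ratio, scaled between DMSO and carbachol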
# M1 ag parental: counter-screen for M1 agonists: effect in parental CHO-K1 cells; Fluo-8 calcium fluorescence; scaled to maximal ATP response, vehicle zero; activation, % at 3 µM; actives 0.48% (n = 360,000); in the data active = activation above about 15%;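 note: untransfected CHO-K1 host cells lacking M1 receptor as counterscreen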
# CHO-K1 Ca PAM: nonselective activator or artifact in parental CHO-K1 calcium assay; ATP EC20, Fluo-8 calcium fluorescence; 0% at ATP EC20, 100% at ATP max; activation, % at 3 µM; actives 0.02% (n = 360,000);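 active = activation above the run cutoff, the mean activation of all test compounds plus 3 SD, cut at about 40% in these data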;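 note: peak over basal fluorescence ratio in a 140 s read after ATP addition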
# TRPN1 ag 2: zebrafish TRPN1 agonism as TRPML3 agonist counter-screen. shares compounds with TRPML3 ag. actives 10% (n = 310). activation, % at 3 µM. HEK293 zebrafish TRPN1-YFP, Fluo-8 calcium fluorescence; scaled: carbachol wells 100%, DMSO wells 0%;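 active = mean activation over replicates above a set limit taken from the earlier TRPN1 channel primary screen, cut at about 19% in these data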;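 note: 100% = carbachol and 0% = 0.3% DMSO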
# TRPML3 confirm: human TRPML3 agonism, confirmation | HEK293 TRPML3-YFP, Fluo-8 calcium fluorescence; 100% set by carbachol, 0% by DMSO | AID 1526 | activation, % at 3 µM | shares compounds with TRPML3 ag | actives 80% (n = 310);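 active = activation above a set limit derived from the earlier primary screen, cut at about 12% in these data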
# * = called active by the depositor; · = no result given.
SMILES,zfTRPN1 agonist,CHO-K1 Ca antag,TRPML3 ag,M1 ag parental,CHO-K1 Ca PAM,others
O=c1c(Br)ccc(Br)cc1Br,·,7.7,·,-0.8,11.7,
Cc1cc(C)n2nc(S(=O)(=O)N(CC(C)C)CC(C)C)nc2n1,1.4,25.5*,0.3,-0.2,-8.5,
Oc1ccc(CCNc2ncnc3ccc(Cl)cc23)cc1,·,8.2,·,15.5*,0.0,
Cc1cc(N2CCC(C)CC2)c(F)cc1[N+](=O)[O-],1.4,-6.7,0.5,0.5,9.9,
O=C1NC[C@@H](CCCCN2C[C@H](Cc3ccccc3)N(CC3CCCCC3)C(=O)C2=O)N(Cc2ccccc2)C1=O,·,-5.4,·,16.6*,-9.9,
CCOC(=O)/C(=C\C=C1/Sc2cc(OCC)c(OCC)cc2N1CC)C(C)=O,73.5*,17.8,45.5*,38.3*,-2.4,
COc1ccc(-c2nc3c4ccccc4ccn3c2CC2CCCCC2)cc1OC,·,-12.1,·,-0.4,17.4,
CCOc1ccc(-c2n[nH]c(C)c2Oc2ccc(OC)cc2)c(O)c1,-1.0,24.3*,0.1,-0.2,-7.0,
CCOc1ccc(S(=O)(=O)N2CCCCC2)c(C)c1C,-1.5,-14.8,84.5*,0.8,27.2,TRPN1 ag 2=-1.7;TRPML3 confirm=77.4*
Cc1ccc(S(=O)(=O)N2CCN(C)CC2)c(C)c1N(C)S(=O)(=O)c1ccc(Cl)cc1,1.3,1.7,77.0*,0.9,3.0,TRPN1 ag 2=5.3;TRPML3 confirm=58.0*
COc1cc(C)ccc1S(=O)(=O)N1CCCCCC1,1.0,-4.1,94.5*,0.1,22.5,TRPN1 ag 2=-0.1;TRPML3 confirm=33.8*
COC(=O)NCC(c1ccco1)N1CCN(c2ccc(OC)cc2)CC1 (centres undefined),0.5,3.7,0.4,0.4,-17.8,
CCC(CO)Nc1ccn2nc(-c3cccc(Cl)c3)cc2n1 (centres undefined),·,-0.7,·,1.3,-11.4,
C[C@@H]1CCCN1[C@H]1CS(=O)(=O)N[C@@H]1COCc1ccccc1,·,10.5,·,0.3,5.3,
COC(=O)c1cc(NC(=O)Nc2ccccc2)ccc1Cl,14.9,12.5,5.6,15.9*,0.8,
COc1ccc(NS(=O)(=O)c2ccc(OC)c(N(C)S(=O)(=O)c3ccc(Cl)cc3)c2)cc1,-0.3,5.0,68.9*,1.9,-0.5,TRPN1 ag 2=-1.2;TRPML3 confirm=34.4*
O=C(Nc1ccccc1)Nc1nc(-c2ccc(F)c(F)c2)cs1,·,19.8,·,16.1*,-5.3,
Cc1cccc(C)c1NC(=O)C1c2ccccc2OCC(=O)N1Cc1ccco1 (centres undefined),·,-9.3,·,0.0,5.3,
N#CC(C#N)=C(Nc1ccc(F)cc1)SCc1cccc(F)c1,24.8*,17.4,20.8*,11.2,10.0,
O=C(O)c1ccc2c3c(cccc13)C(=O)N(c1ccccc1)C2=O,-0.1,-2.2,1.3,0.9,21.6,
O=C(Nc1ccc(F)c(Cl)c1)Nc1csc2ccccc12,10.8,27.6*,5.8,13.3,-10.5,
O=C(NC(N1CCOCC1)C(Cl)(Cl)Cl)c1ccc(F)cc1 (centres undefined),-0.5,1.9,0.1,18.2*,0.1,
CC1CCC(NC(=O)c2[nH]c(C(F)(F)F)nc2-c2ccccc2)CC1 (centres undefined),·,-9.9,·,1.9,4.5,
O=c1c2ccccc2c(-c2ccccc2)nn1Cc1c(Cl)cccc1Cl,-0.3,-11.5,0.0,0.2,19.0,
COc1cccc(CN2CCC2(C)C(=O)Nc2cccc(Oc3ccccc3)c2)c1OC (centres undefined),·,-10.8,·,0.6,12.2,
SMILES,zfTRPN1 agonist,CHO-K1 Ca antag,TRPML3 ag,M1 ag parental,CHO-K1 Ca PAM,others
Cc1ccc(S(=O)(=O)N2C(=S)SCC2(C)C)cc1,1.6,·,27.8*,·,·,TRPN1 ag 2=2.7;TRPML3 confirm=46.6*
Cc1cc(C)c(S(=O)(=O)N2CCCCC2)cc1N(C)S(=O)(=O)c1ccc(Cl)cc1,-0.2,12.3,68.5*,-0.2,-5.4,TRPN1 ag 2=-1.0;TRPML3 confirm=68.5*
CC(C)(C)[C@]1(O)CCN2C[C@H]3c4ccccc4CCc4cccc(c43)[C@@H]2C1,-2.8,-17.5,25.0*,2.2,40.7*,TRPN1 ag 2=-1.2;TRPML3 confirm=42.3*
CCCCCCCCN1C(=O)[C@H](CC(=O)N2CCN(C(=O)OCC)CC2)C[C@@]2(C(=O)OCC)CCCC=C12,·,-31.2,·,-1.1,5.6,
Cc1ccc(C(=O)N(CC(C)C)c2nc3ccccc3s2)o1,·,-17.2,·,1.3,10.5,
CC(C)C(N)c1csc(NC(=O)Nc2cccc(Cl)c2)n1 (centres undefined),·,-13.8,·,1.5,27.2,
CCOC(=O)c1sc(=S)n(C)c1NC(=O)c1ccc(C(C)(C)C)cc1,11.2,-2.5,14.1*,3.9,-7.4,TRPN1 ag 2=15.7;TRPML3 confirm=10.0
CCN(c1ccccc1)S(=O)(=O)c1ccc(F)cc1C,-1.9,10.8,23.7*,0.0,-2.9,TRPN1 ag 2=-2.6;TRPML3 confirm=50.0*
COc1ccc(NC(=O)C[C@H]2C(=O)N(C3CCCCC3)C[C@@H]2C)cc1,·,-6.0,·,0.3,20.5,
COc1ccc(S(=O)(=O)N2CCCCCC2)cc1Br,-1.5,-11.8,105.8*,0.0,17.1,TRPN1 ag 2=-1.8;TRPML3 confirm=70.5*
COc1ccc(C(=O)c2[nH]c(N)c(C(=O)NCCc3c[nH]c4ccccc34)c2-c2c(F)cccc2Cl)cc1,·,-4.0,·,2.2,21.9,
CN(CC(=O)O/N=C(\N)c1cccc([N+](=O)[O-])c1)S(=O)(=O)c1ccccc1,0.1,-27.5,95.5*,6.0,15.0,TRPN1 ag 2=1.7;TRPML3 confirm=36.4*
CC(C)CCN1C(=O)c2cccc3c(N)ccc(c23)C1=O,·,67.0*,·,152.2*,-19.7,
c1ccc(Nc2cccc3ccccc23)cc1,·,-8.6,·,-0.2,24.7,
O=C(NCC1OCCCN1S(=O)(=O)c1cc(F)ccc1F)C(=O)NC1CCCCCC1 (centres undefined),6.8,32.4*,1.8,2.1,2.3,
COCCCN1C(=O)C(CC(=O)NCC2CCCCC2)CC(C(=O)N(C(C)C)C(C)C)=C1C (centres undefined),·,-18.2,·,-0.6,12.4,
CCN1CCN(CCNC(=O)c2cn(Cc3ccccc3F)nn2)CC1,27.6*,15.7,-0.5,0.0,3.0,
Cc1ccc2ccccc2c1C(O)c1ncc(-c2ccc(C(F)(F)F)cc2)[nH]1 (centres undefined),·,-1.2,·,1.0,9.3,
CCN1/C(=C/C(C)=O)Sc2ccc(OC)cc21,1.1,-17.7,0.0,-0.4,8.2,
N#CC1=C(N)OC2=C(CC/C2=C\c2ccccc2)C1c1ccccc1 (centres undefined),7.3,26.2*,2.8,20.7*,1.6,
CCCCN(C)c1c(C)nc2ccc(C(=O)N(C)Cc3ccco3)cn12,·,20.6,·,1.8,-8.4,
COCCCNC(=O)c1sc2ncn(CC(=O)Nc3ccc(C)c(Cl)c3)c(=O)c2c1C,0.2,-18.7,0.4,4.5,39.9*,
COc1ccc(/C=C/C(=O)OCC(=O)N2c3ccccc3CC2C)c(OC)c1 (centres undefined),·,-8.5,·,0.7,9.9,
C1=C(c2ccc(-c3ccccc3)cc2)Nc2ncnn2C1c1ccco1 (centres undefined),4.0,29.3*,3.5,38.1*,-11.1,

# Screening results from PubChem BioAssay.
